How the values were obtained:
[1] = test system: subcutaneous MDA-MB-231 tumor xenografts; experiment: Whole body and ex vivo fluorescence imaging of NP distribution; type: in vivo, female athymic nude mice; conditions: ICG-labeled, tail vein, imaged over 24 h
[2] = test system: E/P-selectin on activated HUVECs; experiment: Competitive inhibition of FITC-labeled QA-NP binding to activated HUVECs; type: cell-based, human; conditions: 30 min pre-incubation; flow cytometry
Method in brief: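 HUVECs (passage 4, EGM-2, on rat-tail collagen I) were activated with 10 ng/mL TNF-α for 4 h. Free ligand, anti-E-selectin or anti-P-selectin antibody, or unlabeled nanoparticles were pre-incubated for 30 min. FITC-labeled particles (0.2 mg/mL) were then added for 2 h at 37 °C. Cells were washed twice with PBS, trypsinized, resuspended in cold PBS, and read for FL-1 fluorescence (488/525 nm).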

[3] = test system: HUVECs; experiment: Cytotoxicity of QA-NH2 on HUVECs; type: cell-based, human; conditions: 1 nM to 1 mM, 24 h, MTT
Method in brief: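 HUVECs were seeded at 10,000 cells per well on rat-tail collagen I; one group was pre-activated with 10 ng/mL TNF-α for 4 h. Test compound was added at 1 nM to 1 mM for 24 h. MTT (75 μg) was then added for 4 h, formazan was dissolved in 50% DMF/20% SDS at pH 5, and absorbance was read at 562 nm.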

Compound	tumor fluorescence in whole body imaging [1]	QA-NP binding to activated HUVECs after pre-treatment with competitor [2]	effect on HUVEC proliferation [3]
CC1(C)C(/C=C/C=C/C=C/C=C2\N(CCCCS(=O)(=O)O)c3ccc4ccccc4c3C2(C)C)=[N+](CCCCS(=O)(=O)[O-])c2ccc3ccccc3c21 [free ICG, indocyanine green]	did not show fluorescence in tumors at all time points	–	–
Nc1cc(NC(=O)[C@]2(O)C[C@@H](O)[C@@H](O)[C@H](O)C2)cc(C(=O)O)c1 [QA-NH2, 3-amino-5-((1S,3R,4S,5R)-1,3,4,5-tetrahydroxycyclohexane-1-carboxamido)benzoic acid]	–	reduced	no adverse effects

Reference: publication PMC6361670 (Small (Weinheim an der Bergstrasse, Germany), 2018)
